According to ChEMBL document CHEMBL2046284, “N-Pyridyl and Pyrimidine Benzamides as KCNQ2/Q3 Potassium Channel Openers for the Treatment of Epilepsy” (ACS Med Chem Lett, 2011):
Calls of active or inactive are those of the source. No cut-off for these calls is given here.

Tests used:
[1] = molecular target: Voltage-gated potassium channel, KQT; KCNQ2(Kv7.2)/KCNQ3(Kv7.3) (Homo sapiens, UniProt O43525+O43526); experiment: Agonist activity at KCNQ2/KCNQ3 expressed in CHO cells assessed as increase in KCl-induced 86Rb+ efflux incubated for 10 mins prior to KCl-induction by liquid scintillation counting; assay type: functional, cell-based
[2] = molecular target: Voltage-gated potassium channel, IKs; KCNQ1(Kv7.1)/KCNE1(MinK) (Homo sapiens, UniProt P15382+P51787); experiment: Antagonist activity at KCNQ1/MINK expressed in CHO cells assessed as inhibition of KCl-induced 86Rb+ efflux incubated for 10 mins prior to KCl-induction by liquid scintillation counting; assay type: functional, cell-based
[3] = molecular target: Voltage-gated potassium channel KCNQ3/KCNQ5 (Homo sapiens, UniProt O43525+Q9NR82); experiment: Agonist activity at KCNQ3/KCNQ5 expressed in CHO cells increase in KCl-induced 86Rb+ efflux incubated for 10 mins prior to KCl-induction by liquid scintillation counting; assay type: functional, cell-based
[4] = test system: Rattus norvegicus; experiment: Toxicity in po dosed rat assessed as nonhemolytic anemia after 14 days; assay type: organism-based; settings: in vivo, 336 h
[5] = test system: Rattus norvegicus; experiment: Antiepileptic activity in po dosed Sprague-Dawley rat assessed as latency in PTZ-induced seizure administered 30 mins prior to PTZ-challenge measured up to 15 minutes; assay type: functional
[6] = test system: Cynomolgus monkey; experiment: Toxicity in cynomolgus monkey assessed as nonhemolytic anemia after 28 days administered with repeated doses; assay type: organism-based, Macaca fascicularis; settings: in vivo, 672 h
[7] = test system: Rattus norvegicus; experiment: Toxicity in rat assessed as nonhemolytic anemia after 28 days administered with repeated doses; assay type: organism-based; settings: in vivo, 672 h
[8] = test system: Rattus norvegicus; experiment: Antiepileptic activity in po dosed Wistar rat assessed as latency in maximum electric shock-induced hind limb extension administered 30 mins prior to electric shock-challenge measured up to 6 secs; assay type: functional; settings: Hindlimb
[9] = Agonist activity at KCNQ expressed in CHO cells assessed as increase in KCl-induced 86Rb+ efflux incubated for 10 mins prior to KCl-induction by liquid scintillation; assay type: functional, cell-based
[10] = Half life in Sprague-Dawley rat at 2mg/kg, iv; assay type: ADME, organism-based; settings: in vivo
Procedure, shortened: (§1)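 Rats received a single 2 mg/kg intravenous dose. Half-life and clearance were determined, and volume of distribution (Vz) was calculated from the terminal phase.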

[11] = Clearance in Sprague-Dawley rat at 2mg/kg, iv; assay type: ADME, organism-based; settings: in vivo; procedure, shortened: as §1
[12] = molecular target: Sodium channel protein type 5 subunit alpha (Homo sapiens, UniProt Q14524); experiment: Inhibition of NaV1.5
[13] = Inhibition of L-type calcium channel
[14] = molecular target: Voltage-gated inwardly rectifying potassium channel KCNH2 (Homo sapiens, UniProt Q12809); experiment: Inhibition of human ERG
[15] = Oral bioavailability in Sprague-Dawley rat at 2 mg/kg; assay type: ADME, organism-based; settings: in vivo
[16] = test system: Rattus norvegicus; experiment: Volume of distribution during terminal phase in Sprague-Dawley rat at 2 mg/kg, iv; assay type: ADME, organism-based; set-up: dose 2 mg/kg, route intravenous; settings: in vivo; procedure, shortened: as §1
[17] = Activity at GABA(A) gated channel at 10 uM
[18] = Tmax in Sprague-Dawley rat at 2 mg/kg, po; assay type: ADME, organism-based; set-up: dose 2 mg/kg, route oral; settings: in vivo
[19] = Selectivity ratio of EC50 for KCNQ3/KCNQ5 to EC50 for KCNQ2/KCNQ3

Voltage-gated potassium channel, IKs; KCNQ1(Kv7.1)/KCNE1(MinK), sequence (P51787 whole entry): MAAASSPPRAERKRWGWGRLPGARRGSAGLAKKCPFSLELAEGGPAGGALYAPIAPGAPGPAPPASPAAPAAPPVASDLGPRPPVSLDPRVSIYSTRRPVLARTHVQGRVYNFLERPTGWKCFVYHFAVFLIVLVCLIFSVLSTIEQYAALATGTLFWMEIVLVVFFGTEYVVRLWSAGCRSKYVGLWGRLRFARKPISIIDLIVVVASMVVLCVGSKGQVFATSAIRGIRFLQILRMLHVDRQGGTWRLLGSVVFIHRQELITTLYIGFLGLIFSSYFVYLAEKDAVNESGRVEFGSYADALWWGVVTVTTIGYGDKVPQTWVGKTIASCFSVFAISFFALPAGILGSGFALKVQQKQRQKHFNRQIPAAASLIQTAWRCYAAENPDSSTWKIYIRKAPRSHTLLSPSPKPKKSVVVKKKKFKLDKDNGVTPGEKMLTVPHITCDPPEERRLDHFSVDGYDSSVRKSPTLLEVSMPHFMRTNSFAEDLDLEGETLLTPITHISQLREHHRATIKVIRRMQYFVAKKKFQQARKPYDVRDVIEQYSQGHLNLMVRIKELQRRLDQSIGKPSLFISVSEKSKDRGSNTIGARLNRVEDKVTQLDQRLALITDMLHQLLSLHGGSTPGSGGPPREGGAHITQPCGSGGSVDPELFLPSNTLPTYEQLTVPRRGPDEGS
Voltage-gated potassium channel KCNQ3/KCNQ5, sequence (O43525 whole entry): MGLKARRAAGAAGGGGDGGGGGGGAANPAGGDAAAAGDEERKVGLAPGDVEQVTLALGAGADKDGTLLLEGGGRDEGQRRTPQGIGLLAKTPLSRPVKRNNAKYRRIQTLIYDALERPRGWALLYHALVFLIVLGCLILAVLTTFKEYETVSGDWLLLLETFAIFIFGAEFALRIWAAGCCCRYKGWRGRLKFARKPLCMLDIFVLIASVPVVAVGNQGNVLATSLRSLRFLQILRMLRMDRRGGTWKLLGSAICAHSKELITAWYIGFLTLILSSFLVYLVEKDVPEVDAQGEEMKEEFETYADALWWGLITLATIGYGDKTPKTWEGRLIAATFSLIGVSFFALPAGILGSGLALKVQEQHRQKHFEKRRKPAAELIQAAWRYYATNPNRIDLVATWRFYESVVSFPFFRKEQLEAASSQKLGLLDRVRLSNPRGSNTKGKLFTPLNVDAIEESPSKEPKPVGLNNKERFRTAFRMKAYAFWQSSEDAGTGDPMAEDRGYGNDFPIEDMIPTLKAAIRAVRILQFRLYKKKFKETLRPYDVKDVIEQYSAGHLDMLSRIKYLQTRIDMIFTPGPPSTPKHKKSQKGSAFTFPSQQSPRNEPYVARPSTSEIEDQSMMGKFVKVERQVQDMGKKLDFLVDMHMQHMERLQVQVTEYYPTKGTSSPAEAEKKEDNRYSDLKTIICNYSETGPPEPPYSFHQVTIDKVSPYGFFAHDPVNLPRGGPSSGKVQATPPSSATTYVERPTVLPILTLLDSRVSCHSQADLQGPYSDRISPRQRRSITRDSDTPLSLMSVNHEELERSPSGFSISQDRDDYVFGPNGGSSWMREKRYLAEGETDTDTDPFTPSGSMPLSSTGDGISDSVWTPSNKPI
Voltage-gated potassium channel KCNQ3/KCNQ5, sequence (Q9NR82 whole entry): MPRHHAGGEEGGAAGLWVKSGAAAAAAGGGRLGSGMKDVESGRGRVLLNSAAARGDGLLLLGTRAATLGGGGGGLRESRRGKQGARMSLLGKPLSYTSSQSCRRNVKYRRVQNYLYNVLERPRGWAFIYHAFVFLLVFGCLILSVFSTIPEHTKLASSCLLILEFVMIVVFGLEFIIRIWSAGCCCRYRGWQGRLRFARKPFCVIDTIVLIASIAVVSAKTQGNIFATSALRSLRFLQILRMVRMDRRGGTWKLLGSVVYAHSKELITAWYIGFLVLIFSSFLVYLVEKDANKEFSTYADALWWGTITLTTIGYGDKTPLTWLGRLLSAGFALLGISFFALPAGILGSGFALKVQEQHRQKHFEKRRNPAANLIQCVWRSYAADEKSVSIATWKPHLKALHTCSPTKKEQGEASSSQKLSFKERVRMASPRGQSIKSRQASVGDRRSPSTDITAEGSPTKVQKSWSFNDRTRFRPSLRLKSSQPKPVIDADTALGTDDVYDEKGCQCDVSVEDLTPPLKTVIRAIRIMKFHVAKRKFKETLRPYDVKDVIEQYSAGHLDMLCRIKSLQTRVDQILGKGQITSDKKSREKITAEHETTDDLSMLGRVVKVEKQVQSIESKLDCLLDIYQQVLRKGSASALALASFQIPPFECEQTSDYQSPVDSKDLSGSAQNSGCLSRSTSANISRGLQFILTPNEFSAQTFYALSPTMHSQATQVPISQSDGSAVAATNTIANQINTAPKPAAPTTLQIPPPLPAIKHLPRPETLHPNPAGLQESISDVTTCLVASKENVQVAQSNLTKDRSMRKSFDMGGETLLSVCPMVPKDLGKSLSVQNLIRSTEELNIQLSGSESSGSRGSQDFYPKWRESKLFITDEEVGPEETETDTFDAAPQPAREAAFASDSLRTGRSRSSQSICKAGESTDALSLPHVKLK
Voltage-gated potassium channel, KQT; KCNQ2(Kv7.2)/KCNQ3(Kv7.3), sequence (O43526 whole entry): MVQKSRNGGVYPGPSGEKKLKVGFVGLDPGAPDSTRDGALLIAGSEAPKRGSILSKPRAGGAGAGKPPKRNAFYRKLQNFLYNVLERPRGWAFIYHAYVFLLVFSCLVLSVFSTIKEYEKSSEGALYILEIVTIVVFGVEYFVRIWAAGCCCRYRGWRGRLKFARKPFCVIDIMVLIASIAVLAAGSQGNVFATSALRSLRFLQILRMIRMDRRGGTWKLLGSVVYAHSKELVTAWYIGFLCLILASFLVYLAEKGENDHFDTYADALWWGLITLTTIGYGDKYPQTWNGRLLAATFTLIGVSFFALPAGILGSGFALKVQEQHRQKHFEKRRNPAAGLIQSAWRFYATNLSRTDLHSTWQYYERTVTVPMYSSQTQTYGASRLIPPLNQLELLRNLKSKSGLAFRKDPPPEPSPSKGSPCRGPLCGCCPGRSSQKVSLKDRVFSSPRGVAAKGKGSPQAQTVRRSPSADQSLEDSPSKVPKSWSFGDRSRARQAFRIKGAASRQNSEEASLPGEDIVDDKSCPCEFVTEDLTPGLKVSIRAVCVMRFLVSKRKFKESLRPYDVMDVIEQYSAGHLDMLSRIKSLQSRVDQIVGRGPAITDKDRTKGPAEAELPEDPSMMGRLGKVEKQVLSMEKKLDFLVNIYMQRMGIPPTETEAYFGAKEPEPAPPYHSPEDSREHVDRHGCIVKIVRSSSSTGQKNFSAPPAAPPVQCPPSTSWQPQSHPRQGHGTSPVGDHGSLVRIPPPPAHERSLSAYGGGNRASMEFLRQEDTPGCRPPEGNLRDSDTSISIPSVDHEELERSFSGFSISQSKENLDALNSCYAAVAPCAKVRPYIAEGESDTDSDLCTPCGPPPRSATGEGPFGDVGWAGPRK
Voltage-gated potassium channel, KQT; KCNQ2(Kv7.2)/KCNQ3(Kv7.3), sequence (O43525 whole entry): as the sequence (O43525 whole entry) above
Voltage-gated inwardly rectifying potassium channel KCNH2, sequence (Q12809 whole entry): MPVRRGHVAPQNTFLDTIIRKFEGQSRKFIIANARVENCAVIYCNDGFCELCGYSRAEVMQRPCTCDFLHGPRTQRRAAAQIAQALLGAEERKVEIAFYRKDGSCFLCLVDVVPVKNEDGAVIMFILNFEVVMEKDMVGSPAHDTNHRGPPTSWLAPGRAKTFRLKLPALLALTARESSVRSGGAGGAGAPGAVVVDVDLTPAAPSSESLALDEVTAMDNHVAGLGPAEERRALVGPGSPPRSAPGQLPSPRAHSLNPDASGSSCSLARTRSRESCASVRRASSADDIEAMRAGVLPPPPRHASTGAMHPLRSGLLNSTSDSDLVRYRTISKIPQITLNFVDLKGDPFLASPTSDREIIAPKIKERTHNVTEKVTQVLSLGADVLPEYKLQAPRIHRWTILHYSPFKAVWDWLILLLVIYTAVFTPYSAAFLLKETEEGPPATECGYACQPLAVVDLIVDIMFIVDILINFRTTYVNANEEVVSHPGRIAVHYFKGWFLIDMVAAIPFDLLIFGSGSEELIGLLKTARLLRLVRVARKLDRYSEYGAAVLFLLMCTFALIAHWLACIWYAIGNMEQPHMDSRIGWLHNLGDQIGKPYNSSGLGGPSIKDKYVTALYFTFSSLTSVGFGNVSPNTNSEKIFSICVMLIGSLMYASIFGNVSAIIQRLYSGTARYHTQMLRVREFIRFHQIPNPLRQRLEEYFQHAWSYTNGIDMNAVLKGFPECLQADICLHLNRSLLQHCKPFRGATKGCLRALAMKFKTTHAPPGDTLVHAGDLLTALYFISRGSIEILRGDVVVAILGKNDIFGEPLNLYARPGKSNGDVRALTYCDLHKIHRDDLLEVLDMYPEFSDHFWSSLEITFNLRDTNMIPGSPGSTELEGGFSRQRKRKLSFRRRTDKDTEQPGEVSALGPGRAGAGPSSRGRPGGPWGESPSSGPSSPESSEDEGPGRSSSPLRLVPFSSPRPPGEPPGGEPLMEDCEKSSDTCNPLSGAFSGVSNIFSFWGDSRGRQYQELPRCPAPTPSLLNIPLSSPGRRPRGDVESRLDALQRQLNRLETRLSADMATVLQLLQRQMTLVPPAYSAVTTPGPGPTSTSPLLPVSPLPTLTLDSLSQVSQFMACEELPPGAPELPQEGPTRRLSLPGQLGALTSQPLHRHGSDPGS

Structure (SMILES) | EC50 [1] | IC50 [2] | further results
Cc1ccc(NC(=O)c2ccc(F)c(F)c2)cn1 | 6.8 µM | – | –
N#Cc1ccc(NC(=O)c2ccc(F)c(F)c2)cn1 | 10 µM | – | –
O=C(Nc1ccc(Cl)nc1)c1ccc(S(=O)(=O)c2ccc(F)cc2)c(F)c1 | 0.07 µM | > 100 µM | –
O=C(Nc1ccc(F)nc1)c1ccc(F)c(F)c1 | 4.8 µM | – | –
O=C(Nc1ccc(Cl)nc1)c1ccc(-c2ccccc2)cc1 | 0.26 µM | > 30 µM | –
O=C(Nc1ccc(Cl)nc1)c1ccc(NCCc2ccccc2)c(F)c1 | 0.18 µM | > 100 µM | –
O=C(Nc1ccc(Cl)nc1)c1ccc(S(=O)(=O)Cc2ccc(F)cc2)c(F)c1 | 0.16 µM | > 100 µM | –
O=C(Nc1ccc(Cl)nc1)c1ccc(Cl)c(F)c1 | 0.08 µM | 15 µM | –
Cc1ccc(C(=O)Nc2ccc(Cl)nc2)cc1C | 0.69 µM | > 100 µM | –
CC(C)CSc1ccc(C(=O)Nc2ccc(Cl)nc2)cc1F | 0.14 µM | > 100 µM | –
O=C(Nc1ccc(Cl)nc1)c1ccc(F)c(Cl)c1 | 0.19 µM | 22 µM | –
CC(C)Sc1ccc(C(=O)Nc2ccc(Cl)nc2)cc1F | 0.11 µM | 5.8 µM | –
O=C(Nc1ccc(C(F)(F)F)nc1)c1ccc(F)c(F)c1 | > 10 µM | – | –
Cc1ccc(C(=O)Nc2cnc(Cl)nc2)cc1F | 0.6 µM | 93 µM | EC50 [3]: 10 µM
O=C(Nc1ccc(Cl)nc1)c1ccc(F)c(F)c1 | 0.38 µM | 41 µM | Activity [4]: Toxic; ED50 [5]: 2.2 mg/kg; Activity [6]: Toxic; Activity [7]: Toxic; ED50 [8]: 1.5 mg/kg
O=C(Nc1ccc(Cl)nc1)c1cccc(Cl)c1 | 0.27 µM | 41 µM | –
CC(C)Oc1ccc(C(=O)Nc2ccc(Cl)nc2)cc1F | 0.17 µM | > 100 µM | –
O=C(Nc1ccc(Cl)nc1)c1ccccc1F | > 10 µM | – | –
O=C(Nc1ccc(Cl)nc1)c1ccc(F)cc1 | 0.98 µM | 66 µM | –
O=C(Nc1cnc(Cl)nc1)c1ccc(Cl)c(F)c1 | 0.41 µM | 49 µM | EC50 [3]: 9 µM
O=C(Nc1ccncc1)c1ccc(Cl)c(Cl)c1 | – | – | EC50 [9]: > 10 µM
O=C(Nc1ccccc1)c1ccc(Cl)c(Cl)c1 | – | – | EC50 [9]: > 10 µM
O=C(Nc1cnc(Cl)nc1)c1cccc(C(F)(F)F)c1 | 4.3 µM | 35 µM | EC50 [3]: 28 µM
O=C(Nc1cccnc1)c1ccc(Cl)c(Cl)c1 | – | – | EC50 [9]: 6 µM
COc1ccc(NC(=O)c2ccc(F)c(F)c2)cn1 | > 10 µM | – | –
O=C(Nc1ccc(Cl)nc1)c1cccc(C(F)(F)F)c1 | 0.39 µM | 5.8 µM | –
O=C(Nc1ccc(Cl)nc1)c1ccc(Sc2ccc(F)cc2)c(F)c1 | 0.08 µM | > 100 µM | –
O=C(Nc1ccc(NC2CC2)nc1)c1ccc(F)c(F)c1 | 2.7 µM | – | –

Structure (SMILES) | EC50 [1] | IC50 [2] | further results
O=C(Nc1ccc(Cl)nc1)c1cccc(F)c1F | > 10 µM | – | –
O=C(Nc1cnc(Cl)nc1)c1cccc(Cl)c1 | 1.1 µM | 78 µM | EC50 [3]: 14 µM
O=C(Nc1ccc(Cl)nc1)c1cccc(F)c1 | 1.1 µM | 77 µM | –
O=C(Nc1ccc(Cl)nc1)c1ccc(Oc2ccccc2)cc1 | 0.01 µM | 1.9 µM | –
O=C(Nc1cnc(Cl)nc1)c1ccc(F)c(F)c1 | 0.69 µM | > 100 µM | half-life [10]: 72 min; ED50 [5]: < 1 mg/kg; clearance [11]: 17.3 mL/min/kg; IC50 [12]: > 30 µM; IC50 [13]: > 30 µM; IC50 [14]: > 30 µM; EC50 [3]: 14.3 µM; bioavailability [15]: 63%; Vz/F [16]: 1.804 L/kg; Activity [17]: inactive; ED50 [8]: 1.5 mg/kg; Tmax [18]: 30 min; Ratio EC50 [19]: 20
O=C(Nc1ccccn1)c1ccc(Cl)c(Cl)c1 | – | – | EC50 [9]: > 10 µM
NS(=O)(=O)c1ccc(C(=O)Nc2ccc(Cl)nc2)cc1 | > 10 µM | – | –
O=C(Nc1ccc(Cl)nc1)c1ccc(C(F)(F)F)c(F)c1 | 0.37 µM | 3.4 µM | –
Cc1ccc(C(=O)Nc2ccc(Cl)nc2)cc1F | 0.28 µM | 33 µM | –
O=C(Nc1ccc(Cl)nc1)c1ccc(F)c(C(F)(F)F)c1 | 0.42 µM | 3.4 µM | –
O=C(Nc1ccc(Cl)nc1)c1ccccc1 | 1.6 µM | > 100 µM | –
COc1ccc(C(=O)Nc2ccc(Cl)nc2)cc1F | 3.2 µM | > 100 µM | –
O=C(Nc1ccc(Cl)nc1)c1ccc(SCc2ccc(F)cc2)c(F)c1 | 1.6 µM | > 100 µM | –
O=C(Nc1ccc(Cl)nc1)c1ccc(Cl)c(Cl)c1 | 0.67 µM | 17 µM | –
O=C(Nc1ccc(Cl)nc1)c1ccc(Cl)cc1 | – | 15 µM | –
O=C(Nc1ccc(O)nc1)c1ccc(F)c(F)c1 | > 10 µM | – | –
COc1cccc(C(=O)Nc2ccc(Cl)nc2)c1 | 5.5 µM | – | –
CCOc1ccc(C(=O)Nc2ccc(Cl)nc2)cc1F | 0.57 µM | > 100 µM | –
O=C(Nc1ccc(N2CCOCC2)nc1)c1ccc(F)c(F)c1 | 7.8 µM | – | –
N#Cc1cccc(C(=O)Nc2ccc(Cl)nc2)c1 | > 10 µM | – | –
O=C(Nc1ccc(N2CCCC2)nc1)c1ccc(F)c(F)c1 | 0.48 µM | – | –
O=C(Nc1ccc(Cl)nc1)c1ccc(Oc2ccccc2)c(F)c1 | 0.03 µM | 1.3 µM | –
O=C(Nc1cnc(Cl)nc1)c1cccc(F)c1 | 7.2 µM | > 100 µM | EC50 [3]: 23 µM
O=C(Nc1ccc(Cl)nc1)c1ccc(C(F)(F)F)cc1 | 0.32 µM | 2.9 µM | –
CSc1ccc(NC(=O)c2ccc(F)c(F)c2)cn1 | > 10 µM | – | –
N#Cc1ccc(C(=O)Nc2ccc(Cl)nc2)cc1F | 1.1 µM | 51 µM | –
CC(C)CS(=O)(=O)c1ccc(C(=O)Nc2ccc(Cl)nc2)cc1F | 0.26 µM | 54 µM | –
